Screening data: PubChem, several laboratories
APP 5'UTR act: activates APP 5'UTR luciferase reporter; SH-SY5Y APP 5'UTR luciferase reporter, luminescence; zero percent = DMSO vehicle wells; activation, % at 2 µM; actives 1% (n = 190,000); AID 1276;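 active means activation above a set limit, based on mean plus 3 SD of controls, cut at about 140% in these data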
STAT1 blocker: STAT1 signaling inhibition. actives 0.35% (n = 200,000). AID 920. inhibition, % at 5.5 µM. NIH 3T3 STAT1-luciferase reporter, IFN-gamma, luminescence;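 active means inhibition above a set limit, the mean inhibition across all tested compounds plus 3 SD, cut at about 34% in these data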;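 further: 0% = IFN-gamma with DMSO and 100% = IFN-gamma with 300 µM nifuroxazide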
STAT3 act: STAT3 signaling activation; U3A cells, IL-6 STAT3-luciferase reporter, luminescence; 100% = signal with IL-6 EC80 alone; activation (% of control), % at 5.6 µM; actives 0.91% (n = 190,000); AID 871;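 active means activation above the screen-wide mean of compound activation plus 3 SD, cut at about 130% in these data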;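 further: 0% = background luminescence of wells with medium and substrate only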
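Material: human STAT1-deficient U3A cells with stable STAT3-luciferase reporter / Probe or stimulus: IL-6 stimulus at 33 ng/mL final / Schedule: 1 h compound pre-exposure, 6 h IL-6 stimulation, 37 °C / Technique: luminescence / Read-out basis: percent of IL-6-only median luminescence / Control set: IL-6-only high control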
STAT1 activator: increases IFN-gamma driven STAT1 reporter signal; NIH 3T3 STAT1-luciferase reporter, luminescence; 100% = IFN-gamma alone, no compound; activation (% of control), % at 5.5 µM; actives 2.6% (n = 200,000);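 active means activation above the screen-wide mean activation plus 3 SD, cut at about 130% in these data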;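 further: raw ratio to IFN-gamma control signal so 100% means no change and 0% no light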
NF-kB neuron act: NF-kB expression increase, human neuronal cells; NF-kB reporter expression; hits give high values; actives 1.6% (n = 190,000); fold change at 12.5 µM; in the data active means fold change above about 3.3
STAT3 blocker: inhibitors of IL-6 induced STAT3 signaling. U3A cells, IL-6 STAT3-luciferase reporter, luminescence; host cell line lacks STAT1. inhibition, % at 5.5 µM. actives 0.89% (n = 190,000);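 active means inhibition above the mean inhibition across all screened compounds plus 3 SD, cut at about 44% in these data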;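 further: 0% = DMSO only wells and 100% = 100 µM nifuroxazide control wells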
STAT1 activ conf: STAT1 activation, confirmation assay. NIH 3T3 STAT1-luciferase reporter, IFN-gamma potentiation, luminescence; 100% = IFN-gamma EC80 alone, no compound. actives 97% (n = 1,200). activation (% of control), % at 5.7 µM. shares compounds with STAT1 activator;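 active means activation above a set limit carried over from the earlier primary STAT1 screen, cut at about 140% in these data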;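 further: simple ratio to median IFN-gamma plus DMSO wells so 0% means no light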
NFkB act: activates NF-kappaB, counter-screen to STAT1 activators; shares compounds with STAT1 activator; HEK293T NF-kB luciferase reporter, TNF-alpha stimulated, luminescence; 100% = TNF-alpha with vehicle only; activation (% of control), % at 5.7 µM; actives 43% (n = 1,200); AID 1306;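 active means activation above the mean of solvent-only control wells plus 3 SD, set per campaign, cut at about 130% in these data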;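 further: TNF-alpha given at a submaximal dose yielding about 80% of full reporter signal; values are well signal over median control so 100% means no change and 0% no light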
STAT3 act 2: activates human STAT3, counter-screen to STAT1 activators. shares compounds with STAT1 activator. U3A cells STAT3-luciferase reporter, IL-6, luminescence; cells lack STAT1; 100 = IL-6 alone, no compound effect. activation (% of control), % at 5.7 µM. actives 46% (n = 1,200). AID 1316;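 active means activation above the solvent-only control well mean plus 3 SD, set per plate batch, cut at about 110% in these data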;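 further: 0% = no luminescence and 100% = median IL-6 plus DMSO wells; higher means more STAT3 reporter activation so hits are non-selective activators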
Starred values were filed as active, the others as inactive; x = no result given. Most compounds without a hit are left out; they make up all but 4.9% or so of the library.

SMILES | APP 5'UTR act | STAT1 blocker | STAT3 act | STAT1 activator | NF-kB neuron act | STAT3 blocker | STAT1 activ conf | NFkB act | STAT3 act 2
Cc1ccc(/C=C/C(=O)N2CCc3ccccc32)o1 | 168* | -92 | 91 | 180* | 8.2* | 13 | 224* | 138* | 109
Cc1cccc(C(=O)Oc2ccccc2/C=N/Nc2ccc([N+](=O)[O-])cc2)c1 | -16 | 11 | 107 | 90 | 1 | -10 | x | x | x
O=[N+]([O-])c1ccccc1OCCCn1cnc2ccccc21 | 130 | -79 | 104 | 169* | 4.1* | 0 | 188* | 132 | 106
Cc1ccc(C)c(OCCOCCN2CCOCC2)c1 | 4 | -6 | 101 | 106 | 1.2 | 3 | x | x | x
CC(C)(C)c1ccc2c(c1)C(=O)c1ccccc1C2=O | 162* | -68 | 102 | 162* | 5.3* | 3 | 209* | 126 | 107
c1ccc(-c2csc(N3CCSCC3)n2)cc1 | 35 | -63 | 97 | 160* | 2.5 | 4 | 129* | 126 | 96
Cc1c([N+](=O)[O-])nnn1-c1cc(Cl)cc(Cl)c1 | -12 | -5 | 100 | 103 | 1.1 | 2 | x | x | x
COc1ccc(Nc2nc(-c3ccc(OC)cc3)cs2)cc1 | 137* | -55 | 94 | 151* | x | 12 | 182* | 142* | 99
Oc1c(/C=N/Nc2cccc3cccnc23)ccc2ccccc12 | 87 | 2 | 105 | 98 | 1.8 | -5 | x | x | x
COc1ccc(C(=O)Nc2ccc3c(c2)Cc2ccccc2-3)cc1 | -8 | 1 | 103 | 99 | 1.2 | 4 | x | x | x
CN(C)S(=O)(=O)c1ccc2nc(NC(=O)c3cccs3)sc2c1 | 129 | -58 | 111 | 153* | 3.5* | -9 | 179* | 115 | 117*
CSCC(=O)NS(=O)(=O)c1ccc(C)cc1 | 9 | 15 | 96 | 87 | 1.2 | 2 | x | x | x
Cc1ccc(-c2ccc(CCC(=O)O)n2C(C)C)cc1 | 6 | -57 | 97 | 151* | 0.84 | 8 | 106 | 113 | 101
CC(=O)c1cc(C(=O)Nc2ccc(C(=O)O)cc2)oc1C | 15 | 2 | 95 | 92 | 1.3 | 7 | x | x | x
COc1ccc(NC(=O)N/C=C/c2ccccc2)cc1 | 113 | -61 | 95 | 156* | 1.2 | 13 | 168* | 142* | 105
COc1ccc(-c2csc(Nc3ccccc3)n2)cc1 | 195* | -85 | 99 | 180* | 5.4* | 1 | 232* | 152* | 110
Cc1cc(C)cc(NC(=O)CSCc2nc3c(nnn3Cc3ccc(F)cc3)c(=O)[nH]2)c1 | 7 | 2 | 93 | 98 | x | 11 | x | x | x
Fc1cccc2sc(Nc3nc4cc5c(cc4s3)OCCO5)nc12 | 162* | -78 | 93 | 170* | 1.7 | 8 | 249* | 108 | 132*
CS(=O)(=O)N1CCN(c2ccc(NC(=O)c3ccc([N+](=O)[O-])o3)cc2)CC1 | -66 | -67 | 90 | 160* | 2.2 | 22 | 98 | 112 | 89
Nc1ccccc1SCc1cn2cccnc2n1 | 17 | -8 | 105 | 107 | 1.1 | 3 | x | x | x
CS(=O)(=O)N1N=C(c2ccc(Br)cc2)CC1c1ccc2c(c1)OCO2 (stereo not drawn) | 111 | -61 | 114 | 155* | 5.5* | -4 | 203* | 135* | 125*
COc1cc(/C=N/O)ccc1OCc1ccc(Cl)cc1 | 191* | -59 | 85 | 155* | 8.4* | 22 | 283* | 148* | 141*
Cc1ccc(C(=O)NCC(=O)OCC(=O)NCC(F)(F)F)cc1 | 38 | 0 | 107 | 99 | 0.93 | -1 | x | x | x
Brc1ccc(NC2=Nc3ccccc3CC2)cc1 | 99 | -63 | 79 | 158* | 4.7* | 28 | 187* | 141* | 101
O=C(O)c1ccccc1SCc1cn2ccccc2n1 | 11 | -2 | 109 | 102 | 0.96 | -7 | x | x | x
SMILES | APP 5'UTR act | STAT1 blocker | STAT3 act | STAT1 activator | NF-kB neuron act | STAT3 blocker | STAT1 activ conf | NFkB act | STAT3 act 2
O=C(NC1=NCCS1)c1sc2cc(F)ccc2c1Cl | 86 | -79 | 117 | 172* | 4.8* | -13 | 209* | 131 | 150*
c1ccc(-c2c3ccccc3nc3[nH]c4ccccc4c23)cc1 | 1 | 5 | 103 | 95 | 0.94 | -7 | x | x | x
CC(=O)N1N=C(c2ccc(C)cc2)CC1c1ccco1 (stereo not drawn) | 31 | -15 | 104 | 113 | 1.8 | 3 | x | x | x
S=C(NCc1ccccc1)NN1CCOCC1 | 7 | -12 | 94 | 109 | 1.1 | 14 | x | x | x
COc1ccc(-c2cn3cc(C)ccc3n2)cc1Br | 164* | -84 | 81 | 175* | 6.8* | 23 | 236* | 103 | 86
COc1ccc(N(Cc2cc(=O)[nH]c3ccccc23)C(=O)c2ccco2)cc1 | 12 | 14 | 118 | 87 | 1.2 | -20 | x | x | x
CN1CCN(c2cnn(-c3ccccc3)c(=O)c2Br)CC1 | 15 | -15 | 104 | 110 | 1 | 1 | x | x | x
N#Cc1c(C(F)(F)F)cc(=O)[nH]c1SCC(=O)O | 13 | 5 | 104 | 96 | 0.98 | -5 | x | x | x
O=C(OCC(=O)N1CCc2ccccc21)c1nc(Cl)ccc1Cl | 4 | 8 | 90 | 92 | 1.3 | 14 | x | x | x
CSCCC(NC(=O)c1ccc(Cl)cc1)C(=O)NC(C)(C)C (stereo not drawn) | 0 | -1 | 101 | 101 | 1.1 | -4 | x | x | x
c1ccc2c(c1)oc1c(Nc3ccc(CN4CCOCC4)cc3)ncnc12 | 187* | -63 | 103 | 158* | 0.41 | 0 | 207* | 135* | 115*
Cc1scc(C(=O)N/N=C/c2ccc(Cl)s2)c1C | 128 | -58 | 105 | 151* | 1.2 | -6 | 181* | 130 | 102
CCOC(=O)N1CCN(c2nc(C(F)(F)F)nc3c(C)cc(C)cc23)CC1 | 0 | -4 | 74 | 104 | 1 | 34 | x | x | x
Cc1nn(-c2ccc(C(=O)O)cc2)c(N)c1-c1ccccc1 | 125 | -66 | 109 | 160* | 4.9* | -9 | 200* | 140* | 139*
O=[N+]([O-])c1ccc2cn(-c3ccccc3)nc2c1 | 141* | -52 | 102 | 152* | 1.3 | -6 | 196* | 135* | 99
Clc1ccc(/C=N/Nc2ncnc3ccccc23)cc1Cl | x | -63 | 127 | 158* | 4.9* | -26 | 208* | 151* | 135*
COc1ccc(S(=O)(=O)N(C)CC(=O)Nc2cccc(C(C)=O)c2)cc1Cl | x | 1 | 99 | 105 | 1.1 | 1 | x | x | x
O=C1c2ccccc2S(=O)(=O)N1CC1CC(c2ccccc2Cl)=NO1 (stereo not drawn) | 47 | -67 | 107 | 161* | 4.9* | -4 | 198* | 129 | 126*
